We go through three compounds from ChEMBL document CHEMBL1138683 (J Med Chem, 2004).

Data set [1] can be described thus: Anti convulsant activity administered intra peritoneally to mouse for toxicity at 0.5 hr with dose of 30 mg/kg; 0/4= No of animals exhibiting toxicity /No of animals tested. To be noted: in vivo, ip. The arrangement: dose 30 mg/kg. It is filed as organism-based.
The nature of data set [2]: Anti convulsant activity administered intra peritoneally to mouse for toxicity at 0.5 hr with dose of 300 mg/kg; 4/4= No of animals exhibiting toxicity /No of animals tested. It is filed as organism-based. Conditions: in vivo, ip. The arrangement: dose 300 mg/kg.
Data set [3] can be described thus: Anti convulsant activity administered intra peritoneally to mouse for toxicity at 4 hr with dose of 30 mg/kg; 0/2= No of animals exhibiting toxicity /No of animals tested. Type of data set: organism-based. On the set-up: dose 30 mg/kg. To be noted: in vivo, ip.
The nature of data set [4]: Toxicity after oral administration of 50 mg/kg dose in rats; ++ means 50% of the animals exhibiting toxicity. Type of data set: organism-based. The arrangement: dose 50 mg/kg, route oral. Conditions: rat, in vivo. An outline of the steps: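 Rats dosed orally with compound dissolved or suspended in 0.5% methylcellulose (0.04 mL per 10 g body weight). Anticonvulsant protection (MES or scMet) and toxicity scored at 15 min, 30 min, 1 h, 2 h and 4 h after dosing. Graded in steps of 25% of animals protected or showing toxicity.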

For data set [5], the system named is Mus musculus. As to the kind of experiment: Anti convulsant activity administered intra peritoneally to mouse at maximal electroshock test at 4 hr after the drug administered with dose of 30 mg/kg; 0/1= No of animals protected /No of animals tested. Type of data set: functional. On the technique in general: Protection in the maximal electroshock model is a classic sign of anticonvulsant action.

Data set [6] relates to Mus musculus. As to the kind of experiment: Anti convulsant activity administered intra peritoneally to mouse for subcutaneous metrazol test at 4 hr after the drug administered with dose of 100 mg/kg; 0/1= No of animals protected /No of animals tested. It is filed as functional.
Data set [7] deals with Mus musculus. Nature of the data set: Anti convulsant activity administered intra peritoneally to mouse at maximal electroshock test at 0.5 hr after the drug administered with dose of 100 mg/kg; 0/3= No of animals protected /No of animals tested. Type of data set: functional.
Data set [8] relates to Mus musculus. As to the kind of experiment: Anti convulsant activity administered intra peritoneally to mouse for subcutaneous metrazol test at 4 hr after the drug administered with dose of 30 mg/kg; 0/1= No of animals protected /No of animals tested. Type of data set: functional. To be noted: route intraperitoneal.
For data set [9], the system named is Mus musculus. Nature of the data set: Anti convulsant activity administered intra peritoneally to mouse for subcutaneous metrazol test at 0.5 hr with dose of 30 mg/kg; 0/1= No of animals protected /No of animals tested. Type of data set: functional.
For data set [10], the system named is Rattus norvegicus. As to the kind of experiment: Anticonvulsant activity after oral administration of 30 mg/kg dose after 4 hr in rats; - means 25% of the animal protected. Type of data set: functional, organism-based. On the set-up: dose 30 mg/kg.
Data set [11] concerns Mus musculus. Nature of the data set: Anti convulsant activity administered intra peritoneally to mouse at maximal electroshock test at 0.5 hr after the drug administered with dose of 300 mg/kg; 1/1= No of animals protected /No of animals tested. Type of data set: functional.
Data set [12] can be described thus: Anti convulsant activity administered intra peritoneally to mouse for toxicity at 4 hr with dose of 300 mg/kg; 2/2= No of animals exhibiting toxicity /No of animals tested. On the set-up: dose 300 mg/kg. It is filed as organism-based. To be noted: in vivo, ip.
For data set [13], the system named is Rattus norvegicus. As to the kind of experiment: Anticonvulsant activity after oral administration of 223 mg/kg dose after 1 hr in rats; ++++ means 100% of the animals protected. Type of data set: functional, organism-based. The arrangement: dose 223 mg/kg. An outline of the steps: (§1)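 Oral dosing of rats at a single dose, compound dissolved or suspended in 0.5% methylcellulose. Protection in the MES or scMet test checked 15 min, 30 min, 1 h, 2 h and 4 h after dosing. Scored as 25/50/75/100% of animals protected (+ to ++++), – for none.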

The subject of data set [14] is Mus musculus. As to the kind of experiment: Anti convulsant activity administered intra peritoneally to mouse for subcutaneous metrazol test at 0.5 h with dose of 300 mg/kg; 0/1= No of animals protected /No of animals tested. Type of data set: functional.
Data set [15] is described as follows: Anti convulsant activity administered intra peritoneally to mouse for toxicity at 4 hr with dose of 100 mg/kg; 0/4= No of animals exhibiting toxicity /No of animals tested. It is filed as organism-based. On the set-up: dose 100 mg/kg. Conditions: in vivo, ip.
The subject of data set [16] is Mus musculus. Nature of the data set: Anti convulsant activity administered intra peritoneally to mouse at maximal electroshock test at 4 hr after the drug administered with dose of 100 mg/kg; 0/3= No of animals protected /No of animals tested. It is filed as functional.
In data set [17] the test system is Mus musculus. As to the kind of experiment: Anti convulsant activity administered intra peritoneally to mouse at maximal electroshock test at 4 hr after the drug administered with dose of 300 mg/kg; 1/1= No of animals protected /No of animals tested. It is filed as functional.
The subject of data set [18] is Mus musculus. Nature of the data set: Anti convulsant activity administered intra peritoneally to mouse at maximal electroshock test at 0.5 h after the drug administered with dose of 30 mg/kg; 0/1= No of animals protected /No of animals tested. It is filed as functional.
The test system of data set [19] is Mus musculus. Nature of the data set: Anti convulsant activity administered intra peritoneally to mouse for subcutaneous metrazol test at 0.5 hr with dose of 100 mg/kg; 0/1= No of animals protected /No of animals tested. Type of data set: functional.
Data set [20] relates to Mus musculus. Nature of the data set: Anti convulsant activity administered intra peritoneally to mouse for subcutaneous metrazol test at 4 hr with dose of 300 mg/kg; 0/1= No of animals protected /No of animals tested. Type of data set: functional.
Data set [21] is described as follows: Anti convulsant activity administered intra peritoneally to mouse for toxicity at 0.5 hr with dose of 100 mg/kg; 0/8= No of animals exhibiting toxicity /No of animals tested. It is filed as organism-based. On the set-up: dose 100 mg/kg. Conditions: in vivo, ip.
Data set [22] has as its system Mus musculus. As to the kind of experiment: Anticonvulsant activity administered intra peritoneally to mouse at subcutaneous metrazol test. It is filed as functional. To be noted: sc.
Data set [23] deals with Mus musculus. Nature of the data set: Anticonvulsant activity administered intra peritoneally to mouse for the protective index of toxicity by maximal electroshock test; T D50/ED50. It is filed as functional.
Data set [24] has as its system Mus musculus. As to the kind of experiment: Anticonvulsant activity administered intra peritoneally to mouse for protective index of subcutaneous metrazol test. It is filed as functional.
In data set [25] the test system is Rattus norvegicus. Nature of the data set: Anticonvulsant activity administered orally to rat for protective index of subcutaneous metrazol test. Type of data set: functional.
Data set [26] has as its system Rattus norvegicus. As to the kind of experiment: Anticonvulsant activity administered orally to rat for the protective index of toxicity by maximal electroshock test; T D50/ED50. It is filed as functional.
For data set [27], the system named is Mus musculus. Nature of the data set: Anticonvulsant activity administered intra peritoneally to mouse at maximal electro shock test; the interval in parenthesis stands for 95% confidence interval. It is filed as functional.
In data set [28] the test system is Rattus norvegicus. As to the kind of experiment: Anticonvulsant activity administered orally to rat at subcutaneous metrazol test. It is filed as functional.
The subject of data set [29] is Rattus norvegicus. Nature of the data set: Anticonvulsant activity administered orally to rat at maximal electro shock test; the interval in parenthesis stands for 95% confidence interval. It is filed as functional. To be noted: po.
Data set [30] in a line: Anticonvulsant activity administered orally to rat for toxicity. Conditions: in vivo, po.
Data set [31] can be described thus: Anti convulsant activity administered intra peritoneally to mouse for toxicity at 0.5 hr with dose of 300 mg/kg; 3/4= No of animals exhibiting toxicity /No of animals tested. It is filed as organism-based. The arrangement: dose 300 mg/kg. To be noted: in vivo, ip.
Data set [32] concerns Rattus norvegicus. As to the kind of experiment: Anticonvulsant activity after oral administration of 30 mg/kg dose after 15 min in rats; +means 25% of the animals protected. On the set-up: dose 30 mg/kg. It is filed as functional, organism-based. The method, boiled down: as §1
Data set [33] concerns Rattus norvegicus. As to the kind of experiment: Anticonvulsant activity after oral administration of 30 mg/kg dose after 1 hr in rats; + means 25% of the animals protected. The arrangement: dose 30 mg/kg. It is filed as functional, organism-based. An outline of the steps:
as §1

Data set [34] is described as follows: Anti convulsant activity administered intra peritoneally to mouse for toxicity at 4 hr with dose of 300 mg/kg; 0/2= No of animals exhibiting toxicity /No of animals tested. Type of data set: organism-based. On the set-up: dose 300 mg/kg. To be noted: in vivo, ip.
The subject of data set [35] is Mus musculus. Nature of the data set: Anti convulsant activity administered intra peritoneally to mouse at maximal electroshock test at 4 hr after the drug administered with dose of 300 mg/kg; 0/1= No of animals protected /No of animals tested. Type of data set: functional.

In the case of `CCNC(=O)C1C(C)(C)C1(C)C`, the Toxicity in data set [1] was 0; in [2], 4; in [3] it was 0; in data set [4], 50% of the animals exhibiting toxicity; in data set [12], 2; in data set [15], 0. This compound also displayed a Toxicity in data set [21] of 0. The Activity with Mus musculus [5] is 0; in the data set on Mus musculus [6], 0; in the data set on Mus musculus [7], 0; in the data set with Mus musculus [8], 0; with Mus musculus [9], 0; in the data set on Rattus norvegicus [10], 100% of the animals protected. Moreover, the Activity in the data set on Mus musculus [11] is reported as 1; in the data set on Rattus norvegicus [13], 100% of the animals protected; in the data set on Mus musculus [14], 1; with Mus musculus [16] it was 0; in the data set with Mus musculus [17], 1; in the data set on Mus musculus [18], 0. Moreover, the Activity with Mus musculus [19] and in the data set with Mus musculus [20] was 0 throughout.

Take `CC1(C)C(C(=O)NCC(N)=O)C1(C)C`: the ED50 (usually the midpoint of the dose-response relation) was 115 mg/kg in the data set on Mus musculus [22], 173 mg/kg in the data set with Mus musculus [27], more than 250 mg/kg in the data set with Rattus norvegicus [28] and 82 mg/kg in the data set on Rattus norvegicus [29]. The Ratio in the data set on Mus musculus [23] amounted to 1.5. Besides, the values for the Activity in the data set with Mus musculus [24], in the data set with Rattus norvegicus [25] and in the data set on Rattus norvegicus [26] were 2.3, -2 and more than 6.1, respectively. The TD50 (in general, the 50% point of the dose-response relation for the toxic effect studied) in data set [30] was more than 500 mg/kg.

On to `CC(O)CNC(=O)C1C(C)(C)C1(C)C` (centres undefined), for which the Toxicity in data set [31] was found to be 3; in [1], 0; in data set [3], 0; in [15] it was 0; in data set [34], 0; in data set [21] it was 0. The Activity in the data set on Rattus norvegicus [32] is 25% of the animals protected; in the data set with Mus musculus [5], 0; in the data set with Mus musculus [6], 0; in the data set with Mus musculus [7] it was 0; in the data set on Mus musculus [8] it was 0; in the data set on Mus musculus [9], 0. In addition, the Activity with Mus musculus [11] is on record as 1; in the data set with Mus musculus [14], 0; in the data set on Rattus norvegicus [33], 25% of the animals protected; in the data set on Mus musculus [16], 0; with Mus musculus [35], 0; with Mus musculus [18] it was 0. The compound also returned an Activity in the data set with Mus musculus [20] of 0.
